{
  "source": "paper PMC2921005",
  "about": "(Leukemia, 2010)",
  "key": {"[1]": {"assay": "Phase I dose escalation trial: toxicities, DLT and MTD", "format": "in vivo, human", "details": "for Any toxicity, Grade 3: n = number of events", "method_in_brief": "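Oral twice-daily tablets of test compound were given for 14 or 21 days of each 28-day cycle. Dose levels were 400 mg ×14 d, 400 mg ×21 d, 600 mg ×14 d and 600 mg ×21 d. Every patient was assessed for DLT, with no intrapatient escalation and up to 6 cycles.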"}, "[2]": {"assay": "Plasma pharmacokinetics of sorafenib and sorafenib N-oxide", "details": "for concentration at 8 day: Day 8 Cmin; for concentration at 15 day: Day 15 Cmin; for Tmax: first dose, median (range, n)"}, "[3]": {"details": "human, in vivo, 400 mg, dose levels 1 and 2, 400 mg, mean ± SD"}, "[4]": {"details": "human, in vivo, po, 600 mg, dose level 3, 600 mg PO BID × 14 of 28 days, n=1"}, "[5]": {"details": "inter-individual variability, up to"}},
  "data": [
    {"smiles": "CNC(=O)c1cc(Oc2ccc(NC(=O)Nc3ccc(Cl)c(C(F)(F)F)c3)cc2)ccn1", "note": "[sorafenib]", "values": [
      {"measurement": "Any toxicity, Grade 4", "setting": "[1]; 400 mg bid × 21d (cycles=21)", "value": "3 (14) n (%)"},
      {"measurement": "Bilirubin, Grade 4", "setting": "[1]; 400 mg bid × 21d (cycles=21)", "value": "1 (5) n (%)"},
      {"measurement": "Edema (limb), Grade 3", "setting": "[1]; 400 mg bid × 21d (cycles=21)", "value": "2 (10) n (%)"},
      {"measurement": "Fatigue, Grade 3", "setting": "[1]; 400 mg bid × 21d (cycles=21)", "value": "4 (19) n (%)"},
      {"measurement": "Febrile neutropenia, Grade 3", "setting": "[1]; 400 mg bid × 21d (cycles=21)", "value": "3 (14) n (%)"},
      {"measurement": "Fever (without neutropenia), Grade 3", "setting": "[1]; 400 mg bid × 21d (cycles=21)", "value": "1 (5) n (%)"},
      {"measurement": "Hand-foot skin reaction, Grade 3", "setting": "[1]; 400 mg bid × 21d (cycles=21)", "value": "1 (5) n (%)"},
      {"measurement": "Hypokalemia, Grade 3", "setting": "[1]; 400 mg bid × 21d (cycles=21)", "value": "2 (10) n (%)"},
      {"measurement": "Hypophosphatemia, Grade 3", "setting": "[1]; 400 mg bid × 21d (cycles=21)", "value": "1 (5) n (%)"},
      {"measurement": "Hypophosphatemia, Grade 4", "setting": "[1]; 400 mg bid × 21d (cycles=21)", "value": "1 (5) n (%)"},
      {"measurement": "Muscle weakness, Grade 3", "setting": "[1]; 400 mg bid × 21d (cycles=21)", "value": "2 (10) n (%)"},
      {"measurement": "Pain, Abdomen NOS, Grade 3", "setting": "[1]; 400 mg bid × 21d (cycles=21)", "value": "1 (5) n (%)"},
      {"measurement": "Pain, Back, Grade 3", "setting": "[1]; 400 mg bid × 21d (cycles=21)", "value": "0 (0) n (%)"},
      {"measurement": "Pain, Joint, Grade 3", "setting": "[1]; 400 mg bid × 21d (cycles=21)", "value": "1 (5) n (%)"},
      {"measurement": "Any toxicity, Grade 3", "setting": "[1]; 400 mg bid × 21d (cycles=21)", "value": "10 (48) n (%)"},
      {"measurement": "Dose limiting toxicities, patients", "setting": "[1]; 600mg BID × 14 days, elevated transaminases (n=1), back pain (1)", "value": "2/3"},
      {"measurement": "Alkaline phosphatase, Grade 3", "setting": "[1]; 600 mg bid × 14d (cycles=4)", "value": "0 (0) n (%)"},
      {"measurement": "Any toxicity, Grade 4", "setting": "[1]; 600 mg bid × 14d (cycles=4)", "value": "1 (25) n (%)"},
      {"measurement": "Bilirubin, Grade 4", "setting": "[1]; 600 mg bid × 14d (cycles=4)", "value": "1 (25) n (%)"},
      {"measurement": "Edema (limb), Grade 3", "setting": "[1]; 600 mg bid × 14d (cycles=4)", "value": "0 (0) n (%)"},
      {"measurement": "Fatigue, Grade 3", "setting": "[1]; 600 mg bid × 14d (cycles=4)", "value": "0 (0) n (%)"},
      {"measurement": "Febrile neutropenia, Grade 3", "setting": "[1]; 600 mg bid × 14d (cycles=4)", "value": "2 (50) n (%)"},
      {"measurement": "Fever (without neutropenia), Grade 3", "setting": "[1]; 600 mg bid × 14d (cycles=4)", "value": "0 (0) n (%)"},
      {"measurement": "Hand-foot skin reaction, Grade 3", "setting": "[1]; 600 mg bid × 14d (cycles=4)", "value": "0 (0) n (%)"},
      {"measurement": "Hypokalemia, Grade 3", "setting": "[1]; 600 mg bid × 14d (cycles=4)", "value": "0 (0) n (%)"},
      {"measurement": "Hypophosphatemia, Grade 3", "setting": "[1]; 600 mg bid × 14d (cycles=4)", "value": "0 (0) n (%)"},
      {"measurement": "Hypophosphatemia, Grade 4", "setting": "[1]; 600 mg bid × 14d (cycles=4)", "value": "0 (0) n (%)"},
      {"measurement": "Muscle weakness, Grade 3", "setting": "[1]; 600 mg bid × 14d (cycles=4)", "value": "0 (0) n (%)"},
      {"measurement": "Pain, Abdomen NOS, Grade 3", "setting": "[1]; 600 mg bid × 14d (cycles=4)", "value": "0 (0) n (%)"},
      {"measurement": "Pain, Back, Grade 3", "setting": "[1]; 600 mg bid × 14d (cycles=4)", "value": "1 (25) n (%)"},
      {"measurement": "Pain, Joint, Grade 3", "setting": "[1]; 600 mg bid × 14d (cycles=4)", "value": "0 (0) n (%)"},
      {"measurement": "Any toxicity, Grade 3", "setting": "[1]; 600 mg bid × 14d (cycles=4)", "value": "4 (100) n (%)"},
      {"measurement": "Grade ≥3 toxicities, cycles", "setting": "[1]; 17 of 31 cycles", "value": 55, "unit": "%"},
      {"measurement": "Toxicities (any grade) potentially related to therapy, cycles", "setting": "[1]; 23 out of 31 cycles", "value": 74, "unit": "%"},
      {"measurement": "Maximum tolerated dose (MTD)", "setting": "[1]; × 21 days in a 28 day cycle, oral", "value": 400, "unit": "mg BID"},
      {"measurement": "Patients with detectable plasma concentration after 14 day break in treatment", "setting": "[2]; 1/3 patients", "value": 33, "unit": "%"},
      {"measurement": "concentration at 3 day", "setting": "[2]; human, in vivo, 400 mg, Day 3 Cmin, dose levels 1 and 2, 400 mg, mean ± SD", "value": "3980 ± 3140", "unit": "ng/mL"},
      {"measurement": "concentration at 8 day", "setting": "[2]; [3]", "value": "4030 ± 3680", "unit": "ng/mL"},
      {"measurement": "concentration at 15 day", "setting": "[2]; [3]", "value": "4600 ± 5250", "unit": "ng/mL"},
      {"measurement": "concentration at 29 day", "setting": "[2]; human, in vivo, po, 400 mg, Day 29 C, dose level 1, 400 mg PO BID × 14 of 28 days, after 14 day break", "value": 190, "unit": "ng/mL"},
      {"measurement": "Tmax", "setting": "[2]; human, in vivo, po, 400 mg, dose level 1, 400 mg PO BID × 14 of 28 days", "value": 2.3, "unit": "h"},
      {"measurement": "Tmax", "setting": "[2]; human, in vivo, po, 400 mg, dose level 2, 400 mg PO BID × 21 of 28 days", "value": 4, "unit": "h"},
      {"measurement": "concentration at 2 day", "setting": "[2]; human, in vivo, po, 600 mg, Day 2 Cmin, dose level 3, 600 mg PO BID × 14 of 28 days, n=1", "value": 2490, "unit": "ng/mL"},
      {"measurement": "concentration at 8 day", "setting": "[2]; [4]", "value": 7790, "unit": "ng/mL"},
      {"measurement": "concentration at 15 day", "setting": "[2]; [4]", "value": 3650, "unit": "ng/mL"},
      {"measurement": "Tmax", "setting": "[2]; human, in vivo, po, 600 mg, dose level 3, 600 mg PO BID × 14 of 28 days", "value": 8, "unit": "h"},
      {"measurement": "Coefficient of variation of AUC(0–8h)", "setting": "[2]; [5]", "value": "up to 95%"},
      {"measurement": "Coefficient of variation of Cmax", "setting": "[2]; [5]", "value": "≤ 116", "unit": "%"},
      {"measurement": "Patients with detectable plasma concentration after 7 day break in treatment", "setting": "[2]; of 5 patients", "value": 80, "unit": "%"}
    ]}
  ]
}
